Compound activity from PubChem BioAssay.
NadD block: inhibitors of Staphylococcus aureus NadD | 0.78% of 360,000 active | AID 602399 | inhibition, % at 20 µM | purified NadD enzyme, colorimetric absorbance read-out; in the data active means inhibition above about 26%
IMP-1 inhibitor: inhibitors of Pseudomonas aeruginosa IMP-1 metallo-beta-lactamase. purified IMP-1, nitrocefin hydrolysis, epi-absorbance fluorescence. 0.45% of 290,000 active. inhibition, % at 5.6 µM;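 active means inhibition above the mean plus 3 SD of all compounds in the same screening run, cut at about 4.5% in these data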;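 further: 0% = IMP-1 with DMSO and 100% = DMSO wells lacking enzyme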
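system = purified recombinant IMP-1 beta-lactamase | amount = 0.2 nM IMP-1, as dispensed | medium = HEPES buffer pH 7.1 with ZnSO4 and Brij 35 | times = 25 °C, 15 min preincubation, 25 min reaction | detection = plate fluorescence quenching by hydrolysis product, ex 480/em 530 nm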
HCV core dimer: HCV core protein dimerization inhibition. TR-FRET GST/Flag-core106 dimerization, 1536-well. 0.33% of 300,000 active. inhibition, % at 5 µM;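 active means inhibition above the mean of all tested compounds plus 3 SD, set per screening campaign, cut at about 45% in these data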
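System – GST-tagged and Flag-tagged HCV core protein residues 1-106 · Repeats – one well for each compound · Technique – TR-FRET 671 and 617 nm emission · Doses – one concentration, 5 µM, in 0.5% DMSO · Times – 4 h, 22.5 °C incubation · Also added – Eu donor and XL665 acceptor anti-tag antibodies · Measure – percent inhibition of core106 dimerization signal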
VIM-2 inhibitor: inhibitors of Pseudomonas aeruginosa VIM-2 metallo-beta-lactamase; purified VIM-2, nitrocefin hydrolysis, epi-absorbance fluorescence; inhibition, % at 5.6 µM; 0.89% of 290,000 active;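 active means inhibition above the mean of all tested compounds plus 3 SD, cutoff set per screening run, cut at about 7.5% in these data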;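 further: red hydrolysis product quenches plate fluorescence so inhibitors raise well fluorescence; 0% = enzyme with DMSO and 100% = DMSO without enzyme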
NadD inh conf: NadD (S. aureus) inhibition, single concentration confirmation; shares compounds with NadD block; purified S. aureus NadD, colorimetric enzyme assay; inhibition, % at 20 µM; 13% of 2,000 active; AID 624309; in the data active means inhibition mostly above about 42%, no sharp cut-off; inactive means mostly below about 42%
The depositor's hits bear a star; . = no result given; ! = a repeat was not active. Rows were chosen to be rich in hits. Some 1.9% of all compounds tested hit in one or more screens of this group.

SMILES | NadD block | IMP-1 inhibitor | HCV core dimer | VIM-2 inhibitor | NadD inh conf
CCN(CC)c1ccc(NC(=O)Cn2c(C(C)NC(=O)c3ccc(C)cc3)nc3ccccc32)cc1 (stereo not drawn) | 34* | -2 | . | -5 | 2
O=C1C=C(NCc2ccncc2)CC(c2ccccc2)C1 (stereo not drawn) | 1 | -4 | -9 | -2 | .
COc1cc(/C=N/NC(=O)Cn2nc([N+](=O)[O-])cc2C)cc(Br)c1OCc1ccccc1 | 35* | -2 | 31 | -2 | 10
COc1ccc(-c2cc(C(=O)Nc3cc(OC)cc(C(=O)Nc4cccc(C(F)(F)F)c4)c3)[nH]n2)cc1 | 40*! | . | 2 | . | 23
COc1ccc(Cc2c(-c3ccco3)nc3ccc(Cl)cn23)c(C)c1 | 42* | . | . | . | 8
O=C(COC(=O)/C=C/c1ccccc1Cl)NC1CCCC1 | 0 | . | . | . | .
Cc1cc(OC(C)C(=O)NCCCN2CCCC2=O)c2c(C)c(C)c(=O)oc2c1 (stereo not drawn) | 0 | -4 | -19 | 0 | .
COc1ccc(CCn2c(=N)c(S(=O)(=O)c3ccccc3)cc3c(=O)n4ccccc4nc32)cc1 | 21 | -3 | 1 | -4 | .
CCCn1c2ccccc2c2nnc(SCC(=O)Nc3ncccn3)nc21 | 4 | 0 | 11 | 2 | .
COc1cc(NCCCCCCN)c2ncccc2c1OC | 51* | . | . | . | 22
Cc1sc(NC(=O)c2cc(-c3ccc(Cl)cc3)nc3ccccc23)c(C(N)=O)c1C | 33* | -1 | 31 | -3 | 6
CN(C)CCNC(=O)C1Cc2c(-c3ccccc3Oc3ccccc3)ccnc2O1 (stereo not drawn) | -4 | . | . | . | .
CCS(=O)(=O)C1=NN2C(=N)/C(=C\c3ccc(OS(=O)(=O)c4ccccc4)cc3)C(=O)N=C2S1 | 7 | 0 | 13 | -1 | .
O=S(=O)(CCc1ccccc1)CS(=O)(=O)CCc1ccccc1 | -3 | . | . | . | .
Cc1ccc(-c2nc(NC(=O)CSc3cc(C)c4ccccc4n3)ns2)cc1 | 31* | -1 | -3 | -2 | 1
Nc1nonc1-n1nnc(C(=O)N/N=C/c2ccc(Br)cc2)c1CSC1=NCCS1 | 32* | -1 | 9 | 0 | 28
N#CCC(=O)Nc1ccc(C(=O)OCC(=O)Nc2ccc3ccccc3c2)cc1 | 46* | . | . | . | 40
COc1ccccc1/C=C/C(=O)NC(=S)Nc1ccc(S(=O)(=O)N(C)c2ccccc2)cc1 | 34* | -1 | 39 | -7 | 6
CCOc1ccc(CCN2C(=O)C(=O)N([C@@H](Cc3ccccc3)CN3CCC[C@H]3CN3C(=O)C(=O)NC[C@@H]3CC(C)C)C[C@@H]2Cc2ccc(O)cc2)cc1 | 30* | . | . | . | 31
O=C1C(Cc2ccccc2)Nc2ncnc(N3CCN(c4ccccc4)CC3)c2N1Cc1ccc(Br)cc1 (stereo not drawn) | 42* | . | . | . | 11
C#CCn1c(=NC(=O)c2sc3ccccc3c2Cl)sc2cc(S(N)(=O)=O)ccc21 | 39* | -5 | 66* | -3 | -7
COc1ccc(C2(SCC(N)C(=O)O)c3ccccc3-c3ccccc32)cc1 (stereo not drawn) | 36* | . | . | . | 30
COc1ccc2nc(/C(C#N)=C\c3ccc(Oc4ccc([N+](=O)[O-])cn4)cc3)[nH]c2c1 | 35* | -4 | 58* | -6 | 9
COc1cccc(-c2cc(N3CCN(C(=O)c4ccoc4)CC3)n3nc(-c4cccc(Cl)c4)cc3n2)c1 | 37* | . | . | . | 20
Cc1c(NC(=O)CC2NC(=O)NC2=O)c(=O)n(-c2ccccc2)n1C (stereo not drawn) | . | -3 | -2 | -3 | .
SMILES | NadD block | IMP-1 inhibitor | HCV core dimer | VIM-2 inhibitor | NadD inh conf
CCOc1ccc(N2C(=O)CC(NNc3nc4ccccc4s3)C2=O)cc1 (stereo not drawn) | 0 | -3 | -1 | -1 | .
O=C(CCN1C(=O)S/C(=C\c2ccccc2)C1=O)Nc1ccc(S(=O)(=O)Nc2nccs2)cc1 | 29 | -3 | 21 | -4 | .
CC(C)Cn1c(-c2ccc(Br)cc2)c[nH]c1=S | 19 | -5 | 9 | -3 | .
C=CCn1c(O)c(C2=c3ccccc3=NC2=O)s/c1=N/c1nccs1 | 33* | -2 | 41 | 0 | 4
Cn1c(SCC(=O)c2ccc(O)cc2O)nnc1-c1ccccc1 | -4 | -5 | 10 | -1 | .
CCOc1ccc(C(=O)Nc2cc(-c3nc4ccccc4[nH]3)ccc2Cl)cc1[N+](=O)[O-] | 34* | -2 | 21 | -2 | 13
CN(C(=O)CS(=O)(=O)c1cn(CC(=O)N2CCCCC2)c2ccccc12)c1ccccc1 | 1 | -2 | -2 | -2 | .
O=C(Nc1ccc(Cl)cc1)N1CCN(c2ccc3nnc(-c4ccc(F)cc4)n3n2)CC1 | 17 | -1 | 12 | 2 | .
COc1ccccc1C(=O)NNC(=S)NC(=O)c1sc2ccccc2c1Cl | 64* | -2 | 3 | -1 | 11
CN(C)/C=C1\C(=O)N(c2ccc(Cl)c(Cl)c2)CS1(=O)=O | 33* | -3 | -4 | -2 | -1
O=C(COC(=O)c1ccc(NS(=O)(=O)c2cccs2)cc1)NCc1ccco1 | 30* | -3 | 72* | -3 | 32
CCn1c2ccccc2c2cc(NC(=O)CSc3nccc(=O)[nH]3)ccc21 | 41* | -3 | 11 | -2 | 50*
Cc1cc(C)c2nc(NC(=O)c3cccc(S(=O)(=O)N4CCc5ccccc54)c3)sc2c1 | 44* | -2 | 4 | -2 | 0
Cc1cc(C)n(-c2ccc(NC(=O)C3CCN(Cc4ccccn4)CC3)cc2)n1 | 2 | -2 | -1 | 2 | .
Oc1ccccc1C1=NC(c2ccccc2)NC(c2ccccc2)C1 (stereo not drawn) | -6 | . | . | . | .
Cc1c2ccccc2cc(Cc2ccccc2)[n+]1C | 11 | -1 | 2 | -1 | .
CCOC(=O)c1cc2c(=O)n3cccc(C)c3nc2n(Cc2ccco2)c1=NC(=O)c1ccccc1 | 32* | -1 | 26 | 0 | 11
O=C(NC(=S)Nc1cc(-c2nc3ccccc3[nH]2)ccc1Cl)c1ccc2c(c1)OCO2 | 30* | 2 | 11 | 1 | 47*
Cc1ccsc1/C=N/n1c(-c2cc(-c3ccccc3)n[nH]2)n[nH]c1=S | 15 | -4 | 4 | -3 | .
C[C@H](CO)N1C[C@H](C)[C@@H](CN(C)S(=O)(=O)c2ccccc2)Oc2ccc(NC(=O)Nc3ccc(C(F)(F)F)cc3)cc2C1=O | 35* | . | . | . | 6
COc1ccc(-c2nc(NC(=O)c3ccc(OCC(=O)Nc4ccc(F)cc4)c(OC)c3)sc2C)cc1 | 26 | -4 | 23 | -2 | .
